Assay results: publication PMC6993113 (Journal of medicinal chemistry, 2017)
Where “and” joins values, the source holds several entries; their conditions need not be identical. Identical values can stand only once.

Experiments:
[1] = tested on: MV4;11 acute leukemia cell line; test: Cell growth inhibition; type: cell-based; conditions: Homo sapiens, MV4-11, 96 h, read-out: IC50 MV4;11 cell growth inhibition
MV4;11 xenograft tumors = conditions: mouse, in vivo
[2] = molecular target: recombinant human BRD4 BD2 (Homo sapiens, UniProt O60885); test: Competitive fluorescence-polarization binding assay, BRD4 BD2; conditions: for Ki: BRD4 BD2 Ki, FP competitive binding
[3] = tested on: MOLM-13 acute leukemia cell line; test: Cell growth inhibition; type: cell-based; conditions: Homo sapiens, MOLM-13, 96 h, read-out: IC50 MOLM-13 cell growth inhibition
[4] = molecular target: recombinant human BRD4 BD1 (Homo sapiens, UniProt O60885); test: Competitive fluorescence-polarization binding assay, BRD4 BD1; conditions: for Ki: BRD4 BD1 Ki, FP competitive binding, Tables 1, 2, 7 and text
[5] = Solubility in the dosing vehicle; type: physicochemical; conditions: 5% DMSO+10% Cremophor+85% saline
Aqueous solubility = type: physicochemical
Pharmacokinetics in rats = type: in vivo, Sprague Dawley rats; conditions: for CL: Rat, PO (25 mg/kg)
Summary of the method: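 Sprague Dawley rats got test compound iv at 5 mg/kg or orally at 25 mg/kg in a vehicle of 20% (v/v) PCP and 70% (v/v) PBS. Blood (100 μL) was drawn by catheter at 0, 5, 15 and 30 min and 1, 2, 4, 6, 8 and 24 hr, then spun at 15 000 rpm for 10 min. Plasma was stored at −80 °C and assayed by validated LC–MS/MS. Parameters were derived noncompartmentally.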

PARP = test: Western blot of PARP cleavage in MV4; type: cell-based, human; conditions: MV4;11 cells, 24 h
all other 371 kinases = test: DiscoverX KINOMEscan kinase screening, remaining panel; type: binding, human; conditions: read-out: IC50 against all other 371 kinases
p21 = test: Western blot of p21 in MV4; type: cell-based, human; conditions: MV4;11 cells, 24 h
c-Myc = test: Western blot of c-Myc in MV4; type: cell-based, human; conditions: MV4;11 cells, 1 h, different concentrations
[6] = tested on: MDA-MB-231 xenograft tumors
[7] = Table 4 second column as headed

In the case of `COc1cc2c(cc1-c1c(C)noc1C)ncc1[nH]c(=O)n([C@H](C)c3ccccn3)c12` [Compound 5, I-BET151, reference compound], the IC50 [1] is reported as 162 ± 112 nM and the “weight loss or other signs of toxicity” value (MV4;11 xenograft tumors) is reported as “did not cause weight loss or other signs of toxicity”.
With `COc1cc2c(cc1-c1c(C)noc1C)[nH]c1ccnc(-c3c(C4CC4)n[nH]c3C)c12` [Compound 6, RX-37, reference compound] the IC50 [1] was 20 ± 9 nM.
For `COc1cc2c(cc1-c1c(C)noc1C)[nH]c1ncnc(-c3c[nH]c4cc(F)ccc34)c12` [Compound 20, 4-(4-(6-Fluoro-1H-indol-3-yl)-6-methoxy-9H-pyrimido[4,5-b]indol-7-yl)-3,5-dimethylisoxazole], the IC50 [2] was 12.2 ± 4.2 nM, the Ki [2, 7] was 2.6 ± 0.8 nM and the Ki ([2]; Tables 1, 2, 7 and text) was 1 nM. It also gave an IC50 [3] of 374 ± 52 nM, an IC50 [1] of 76 ± 31 nM and an IC50 [4] of 2.2 ± 1 nM. The Ki [4] was 2.6 nM.
In the case of `COc1cc2c(cc1-c1c(C)noc1C)[nH]c1ncnc(-c3c(C)[nH]c4ccccc34)c12` [Compound 21, 4-(6-Methoxy-4-(2-methyl-1H-indol-3-yl)-9H-pyrimido[4,5-b]indol-7-yl)-3,5-dimethylisoxazole], the “solubility in the dosing vehicle” value [5] is reported as “difficult to dissolve”, the aqueous solubility (Aqueous solubility) is reported as “poor” and the CL (Pharmacokinetics in rats) is reported as 31.7 mL/min/kg. The Cmax (Pharmacokinetics in rats; Sprague Dawley, rat, plasma, po, 25 mg/kg) was 1470 ng/mL and ~3 µM.
For `COc1cc2c(cc1-c1c(C)noc1C)[nH]c1ncnc(-c3c(C)[nH]c4cc(F)ccc34)c12` [Compound 22, 4-(4-(6-Fluoro-2-methyl-1H-indol-3-yl)-6-methoxy-9H-pyrimido[4,5-b]indol-7-yl)-3,5-dimethyl isoxazole], the IC50 [2] was 5.6 ± 1.9 nM, the Ki [2, 7] was 0.9 ± 0.3 nM and the Ki ([2]; Tables 1, 2, 7 and text) was < 1 nM. The IC50 [3] was 51 ± 6 nM, the IC50 [1] was 5.1 ± 2.8 nM and the IC50 [4] was 2.3 ± 1.1 nM. For the same compound, the Ki [4] was < 1 nM.
With `COc1cc2c(cc1-c1c(C)noc1C)[nH]c1ncnc(-n3nnc4ccccc43)c12` [Compound 28, 4-(4-(1H-Benzo[d][1,2,3]triazol-1-yl)-6-methoxy-9H-pyrimido[4,5-b]indol-7-yl)-3,5-dimethylisoxazole] the “binding to BRD4 BD2 at 1 μM” value ([2]; FP binding, 1 μM) was “fails to show any appreciable binding” and the “binding to BRD4 BD1 at 1 μM” value ([4]; FP binding, 1 μM) was “fails to show any appreciable binding”.
In the case of `COc1cc2c(cc1-c1c(C)noc1C)[nH]c1nc(C)nc(-c3ccnc4ccccc34)c12` [Compound 31, 4-(6-Methoxy-2-methyl-4-(quinolin-4-yl)-9H-pyrimido[4,5-b]indol-7-yl)-3,5-dimethylisoxazole], the “cleavage of PARP (marker of apoptosis)” value (PARP) is reported as “cleavage of PARP”, the “solubility in the dosing vehicle” value [5] is reported as “readily soluble” and the IC50 (all other 371 kinases) is reported as > 50000 nM. For the same compound, the “effect on p21 protein level” value (p21) was “effective in inducing upregulation of the cell cycle regulator p21”, the “effect on c-Myc protein level” value (c-Myc) was “rapid down-regulation of c-Myc at as early as the 1 h time-point and in a dose-dependent manner” and the tumor growth inhibition ([6]; MDA-MB-231 xenograft in mice, 40 mg/kg dosing daily, during the treatment period) was “essentially complete tumor growth inhibition”. The “weight loss or other signs of toxicity” value ([6]; mouse, in vivo) was “did not experience weight loss or other signs of toxicity”, the CL (Pharmacokinetics in rats) was 14.7 mL/min/kg and the “weight loss or other signs of toxicity” value (MV4;11 xenograft tumors) was “did not cause weight loss or other signs of toxicity”.
With `COc1cc2c(cc1-c1c(C)noc1C)[nH]c1nc(C)nc(-c3c(C)ccc4ncccc34)c12` [Compound 33, 4-(6-Methoxy-2-methyl-4-(6-methylquinolin-5-yl)-9H-pyrimido[4,5-b]indol-7-yl)-3,5-dimethyl-isoxazole] the IC50 [2] was 36.3 ± 6.9 nM, the Ki ([2]; Tables 1, 2, 7 and text) was 10.5 ± 1.9 nM and the IC50 [3] was 220 ± 101 nM. It also gave an IC50 [1] of 99 ± 43 nM, an IC50 [4] of 93.8 ± 15.8 nM and a Ki [4] of 38.4 ± 10.5 nM.
